Source: ChEMBL document CHEMBL1133013, “Structure-activity relationships and pharmacokinetic analysis for a series of potent, systemically available biphenylsulfonamide matrix metalloproteinase inhibitors” (J Med Chem, 2000)

Experiments:
[1] = target: Matrix metalloproteinase-9 (Homo sapiens, UniProt P14780); test: In vitro inhibition of matrix metalloprotease-9 (MMP-9)
[2] = target: Collagenase 3 (Homo sapiens, UniProt P45452)
[3] = Half life (t1/2) in rats following a single 5 mg/kg oral cassette gavage dose; assay type: ADME, organism-based; design: dose 5 mg/kg, route oral; details: rat, in vivo
Method in brief: (§1)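 Cassette of 5–7 compounds given together as one oral gavage, 5 mg/kg per compound, methyl cellulose suspension, 3 fasted male Wistar rats (80-90 days old). Heparinized plasma taken by jugular cannula predose to 48 h. LC-MS/MS with LLOQ 10 ng/mL. Noncompartmental analysis of individual rats: Cmax/tmax as observed, t1/2 = 0.693/λz, trapezoidal AUC(0-tldc) extrapolated to infinity.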

[4] = Cmax in rat plasma after single 5 mg/kg oral cassette gavage dose; assay type: ADME, organism-based; design: dose 5 mg/kg, route oral; method in brief: as §1
[5] = target: 72 kDa type IV collagenase (Homo sapiens, UniProt P08253); test: In vitro inhibition of matrix metalloprotease-2 (MMP-2)
[6] = AUC in rats following a single 5 mg/kg oral cassette gavage dose; assay type: ADME, organism-based; design: dose 5 mg/kg, route oral; details: rat, plasma, read-out: AUC 0-tldc; method in brief: as §1
[7] = target: T1, Matrilysin (Homo sapiens, UniProt P09237); test: In vitro inhibition of matrix metalloprotease-7 (MMP-7)
T1 sequence (P09237 whole entry): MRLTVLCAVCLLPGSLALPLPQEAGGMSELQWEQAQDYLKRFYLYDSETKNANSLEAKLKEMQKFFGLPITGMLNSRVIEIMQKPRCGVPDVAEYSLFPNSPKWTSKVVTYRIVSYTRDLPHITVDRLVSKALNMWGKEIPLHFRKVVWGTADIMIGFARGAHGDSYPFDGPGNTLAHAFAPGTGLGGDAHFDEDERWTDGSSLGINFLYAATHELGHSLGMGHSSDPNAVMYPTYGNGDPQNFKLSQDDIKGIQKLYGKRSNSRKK

[8] = Pharmacokinetic parameters in rats following a single 5 mg/kg oral cassette gavage dose; assay type: ADME, organism-based; design: dose 5 mg/kg, route oral; details: rat, in vivo, read-out: AUC 0-infinity; method in brief: as §1
[9] = target: T2, Interstitial collagenase (Homo sapiens, UniProt P03956); test: In vitro inhibition of human recombinant matrix metalloprotease-1 (MMP-1)
T2 sequence (P03956 whole entry): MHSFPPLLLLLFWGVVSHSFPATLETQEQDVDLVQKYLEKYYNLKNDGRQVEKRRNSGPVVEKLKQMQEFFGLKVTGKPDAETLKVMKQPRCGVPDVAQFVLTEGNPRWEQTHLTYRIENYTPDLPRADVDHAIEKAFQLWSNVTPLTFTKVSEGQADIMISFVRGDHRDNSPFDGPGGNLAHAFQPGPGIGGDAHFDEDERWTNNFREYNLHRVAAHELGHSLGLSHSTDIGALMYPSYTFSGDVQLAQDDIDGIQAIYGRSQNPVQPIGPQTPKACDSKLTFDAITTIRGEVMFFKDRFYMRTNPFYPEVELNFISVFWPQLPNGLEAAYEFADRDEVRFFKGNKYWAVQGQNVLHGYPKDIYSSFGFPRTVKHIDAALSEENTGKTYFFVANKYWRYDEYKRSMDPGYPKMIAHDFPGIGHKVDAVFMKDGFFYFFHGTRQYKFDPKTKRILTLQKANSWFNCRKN

[10] = target: Stromelysin-1 (Homo sapiens, UniProt P08254); test: In vitro inhibition of recombinant human matrix metalloprotease-3 (MMP-3)
[11] = Concentration in rat plasma 24 hours after single 5 mg/kg oral cassette gavage dose; assay type: ADME, organism-based; design: dose 5 mg/kg, route oral; details: read-out: C24
[12] = Time to maximal concentration (tmax) in rats following a single 5 mg/kg oral cassette gavage dose; assay type: ADME, organism-based; design: dose 5 mg/kg, route oral; details: rat, in vivo; method in brief: as §1

Sequence of Matrix metalloproteinase-9 (P14780 whole entry): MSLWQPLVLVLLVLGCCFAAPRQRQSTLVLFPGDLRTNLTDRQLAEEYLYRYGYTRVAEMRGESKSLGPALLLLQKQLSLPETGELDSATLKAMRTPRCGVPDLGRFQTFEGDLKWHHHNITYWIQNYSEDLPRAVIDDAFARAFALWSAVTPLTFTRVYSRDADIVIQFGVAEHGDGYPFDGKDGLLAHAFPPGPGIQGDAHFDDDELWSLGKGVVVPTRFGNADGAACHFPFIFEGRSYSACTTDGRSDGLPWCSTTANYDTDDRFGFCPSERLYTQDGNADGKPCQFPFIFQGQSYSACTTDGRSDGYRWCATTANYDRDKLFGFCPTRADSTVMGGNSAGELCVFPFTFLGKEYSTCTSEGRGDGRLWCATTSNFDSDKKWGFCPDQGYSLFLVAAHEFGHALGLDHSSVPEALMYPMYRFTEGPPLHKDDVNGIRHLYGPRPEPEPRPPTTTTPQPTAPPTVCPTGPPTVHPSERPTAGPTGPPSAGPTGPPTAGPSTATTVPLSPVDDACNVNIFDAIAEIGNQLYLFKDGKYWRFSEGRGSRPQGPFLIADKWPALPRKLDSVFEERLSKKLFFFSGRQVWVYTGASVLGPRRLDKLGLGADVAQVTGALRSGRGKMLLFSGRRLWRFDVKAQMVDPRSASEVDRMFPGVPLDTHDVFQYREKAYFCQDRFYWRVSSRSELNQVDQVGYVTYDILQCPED
Sequence of 72 kDa type IV collagenase (P08253 whole entry): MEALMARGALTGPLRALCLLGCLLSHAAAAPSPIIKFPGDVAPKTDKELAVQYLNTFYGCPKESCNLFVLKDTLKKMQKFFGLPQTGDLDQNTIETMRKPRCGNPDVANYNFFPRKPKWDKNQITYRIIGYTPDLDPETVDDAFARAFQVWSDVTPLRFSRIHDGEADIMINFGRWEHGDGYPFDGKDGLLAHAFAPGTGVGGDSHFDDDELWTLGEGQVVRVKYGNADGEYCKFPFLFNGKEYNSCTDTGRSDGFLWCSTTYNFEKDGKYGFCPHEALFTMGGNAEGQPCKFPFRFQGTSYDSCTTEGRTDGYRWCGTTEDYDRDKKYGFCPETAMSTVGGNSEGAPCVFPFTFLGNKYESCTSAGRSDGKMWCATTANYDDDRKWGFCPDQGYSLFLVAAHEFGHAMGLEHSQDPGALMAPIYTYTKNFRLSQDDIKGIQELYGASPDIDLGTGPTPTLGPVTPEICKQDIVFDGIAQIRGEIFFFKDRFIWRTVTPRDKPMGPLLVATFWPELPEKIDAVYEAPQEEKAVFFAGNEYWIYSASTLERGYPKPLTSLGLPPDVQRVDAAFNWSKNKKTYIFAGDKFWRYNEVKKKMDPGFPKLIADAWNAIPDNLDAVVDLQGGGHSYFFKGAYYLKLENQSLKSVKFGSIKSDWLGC
Sequence of Stromelysin-1 (P08254 whole entry): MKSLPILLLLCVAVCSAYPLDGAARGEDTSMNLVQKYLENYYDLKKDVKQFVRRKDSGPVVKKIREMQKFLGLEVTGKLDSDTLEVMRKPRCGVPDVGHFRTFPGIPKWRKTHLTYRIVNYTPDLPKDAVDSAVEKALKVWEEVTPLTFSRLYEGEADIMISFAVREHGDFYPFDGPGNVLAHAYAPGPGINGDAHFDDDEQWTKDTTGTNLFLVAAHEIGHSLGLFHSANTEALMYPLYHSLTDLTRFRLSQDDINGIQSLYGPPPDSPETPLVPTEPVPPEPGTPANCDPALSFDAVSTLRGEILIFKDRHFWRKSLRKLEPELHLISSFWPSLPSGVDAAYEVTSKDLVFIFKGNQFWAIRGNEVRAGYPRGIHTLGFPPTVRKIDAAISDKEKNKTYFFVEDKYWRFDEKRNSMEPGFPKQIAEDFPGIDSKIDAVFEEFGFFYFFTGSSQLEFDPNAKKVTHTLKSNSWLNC

| SMILES | IC50 [1] | IC50 [2] | half-life [3] | Cmax [4] | IC50 [5] | AUC [6] | IC50 [7] | AUC [8] | IC50 [9] | IC50 [10] | concentration at 24 h [11] | Tmax [12] |
| --- | --- | --- | --- | --- | --- | --- | --- | --- | --- | --- | --- | --- |
| CC(C)C[C@H](NS(=O)(=O)c1ccc(-c2ccc(Br)cc2)cc1)C(=O)O | 4900 nM | 5 nM | 41.8 h | 30700 ng/mL | 9 nM | 578 µg·h/mL | 3100 nM | 1210 µg·h/mL | 7000 nM | 7 nM | 12400 ng/mL | 2.33 h |
| O=C(NCCCC[C@H](NS(=O)(=O)c1ccc(-c2ccc(Br)cc2)cc1)C(=O)O)OCc1ccccc1 | 10000 nM | 13 nM | – | – | 31 nM | – | 15000 nM | – | 40000 nM | 28 nM | – | – |
| CC(C)[C@H](NS(=O)(=O)c1ccc(-c2ccc(C=O)cc2)cc1)C(=O)O | 17000 nM | 16 nM | – | – | 12 nM | – | 4500 nM | – | 3200 nM | 8 nM | – | – |
| CC(C)[C@H](NS(=O)(=O)c1ccc(-c2cccc(F)c2)cc1)C(=O)O | 65000 nM | 150 nM | – | – | 49 nM | – | 22000 nM | – | 8600 nM | 17 nM | – | – |
| COc1ccc(-c2ccc(S(=O)(=O)N[C@H](C(=O)O)C(C)C)cc2)cc1 | 2200 nM | 6 nM | 0.357 h | 4260 ng/mL | 3 nM | 2.79 µg·h/mL | 7200 nM | 2.98 µg·h/mL | 1500 nM | – | < 10 ng/mL | 0.5 h |
| CC(C)[C@@H](NS(=O)(=O)c1ccc(-c2ccc(Br)cc2)cc1)C(=O)O | 1500 nM | – | 41.7 h | 25600 ng/mL | – | 924 µg·h/mL | 11000 nM | 1380 µg·h/mL | – | – | 16300 ng/mL | 4.5 h |
| CC(C)[C@@H](NS(=O)(=O)c1ccc(Oc2ccccc2)cc1)C(=O)NO | 3 nM | 2 nM | 7.78 h | 310 ng/mL | 1 nM | 2.17 µg·h/mL | 180 nM | 3.17 µg·h/mL | – | 4 nM | – | 0.33 h |
| CC(C)[C@@H](NS(=O)(=O)c1ccc(-c2ccc(C#N)cc2)cc1)C(=O)NO | 27 nM | – | 0.79 h | 180 ng/mL | – | 0.23 µg·h/mL | 240 nM | 0.33 µg·h/mL | 170 nM | 5 nM | – | 1 h |
| CC(C)[C@H](NS(=O)(=O)c1ccc(-c2ccc(C#N)cc2)cc1)C(=O)NO | 100000 nM | – | – | – | – | – | 16000 nM | – | 29000 nM | 135 nM | – | – |
| CC(C)[C@H](NS(=O)(=O)c1ccc(-c2cccc(Br)c2)cc1)C(=O)O | – | 710 nM | – | – | 535 nM | – | – | – | – | 290 nM | – | – |
| O=C(O)C(CCS(=O)(=O)Cc1ccccc1)NS(=O)(=O)c1ccc(-c2ccc(Br)cc2)cc1 (stereo not drawn) | 2300 nM | 12 nM | 3.88 h | 451 ng/mL | 2 nM | 2.48 µg·h/mL | 15000 nM | 2.73 µg·h/mL | 27000 nM | 7 nM | – | 1.67 h |
| O=C(CCc1ccccc1)NCCC[C@H](NS(=O)(=O)c1ccc(-c2ccc(Br)cc2)cc1)C(=O)O | 7700 nM | 7 nM | – | – | 8 nM | – | 6800 nM | – | 41000 nM | 21 nM | – | – |
| CC(C)[C@H](NS(=O)(=O)c1ccc(-c2ccc([N+](=O)[O-])cc2)cc1)C(=O)O | 38000 nM | 102 nM | 19.5 h | 23400 ng/mL | – | 402 µg·h/mL | 5600 nM | 586 µg·h/mL | 12000 nM | 15 nM | 8360 ng/mL | 0.667 h |
| O=C(O)[C@H](Cc1ccccc1)NS(=O)(=O)c1ccc(-c2ccc(Br)cc2)cc1 | 27000 nM | 21 nM | 29.7 h | 10300 ng/mL | 19 nM | 310 µg·h/mL | 100000 nM | 465 µg·h/mL | – | 20 nM | 6280 ng/mL | 2.67 h |
| O=C(CCc1ccccc1)NCCCC[C@H](NS(=O)(=O)c1ccc(-c2ccc(Br)cc2)cc1)C(=O)O | 4800 nM | – | – | – | – | – | 8600 nM | – | 15000 nM | 10 nM | – | – |
| CC(C)[C@H](NS(=O)(=O)c1ccc(-c2ccc(N)cc2)cc1)C(=O)O | 20000 nM | 105 nM | – | – | – | – | 31000 nM | – | – | 36 nM | – | – |
| CC(C)[C@H](NS(=O)(=O)c1ccc(-c2ccc(Br)cc2)cc1)C(=O)NO | 84000 nM | 650 nM | – | – | 450 nM | – | 78000 nM | – | 24000 nM | 810 nM | – | – |
| CC(C)[C@H](NS(=O)(=O)c1ccc(-c2ccc(C(F)(F)F)cc2)cc1)C(=O)O | 20000 nM | 23 nM | 37.9 h | 18600 ng/mL | – | 685 µg·h/mL | 7900 nM | 1110 µg·h/mL | 4200 nM | 9 nM | 11700 ng/mL | 2.25 h |
| C[C@H](NS(=O)(=O)c1ccc(-c2ccc(Br)cc2)cc1)C(=O)O | 9500 nM | 10 nM | 25.1 h | 17200 ng/mL | 12 nM | 584 µg·h/mL | 11000 nM | 818 µg·h/mL | – | 12 nM | 12900 ng/mL | 10.5 h |
| CC(C)[C@H](NS(=O)(=O)c1ccc(-c2ccc(Br)cc2)cc1)C(=O)O | 7900 nM | – | 43.6 h | 42400 ng/mL | – | 1400 µg·h/mL | 7200 nM | 2820 µg·h/mL | – | – | 22700 ng/mL | 2 h |
